# Laboratory results reported in ChEMBL document CHEMBL1165950, “Design and synthesis of new potent anticancer pyrazoles with high FLT3 kinase inhibitory selectivity” (Bioorg Med Chem, 2010).
# How the values were obtained:
# Assay type in all cases: functional
# SNB-19 = test: Cytotoxicity against human SNB19 cells assessed as cell growth at 100 nM after 48 hrs by sulforhodamine B assay; settings: SNB-19, 48 h, read-out: Activity
# SNB-75 [1] = test: Cytotoxicity against human SNB75 cells assessed as cell growth at 100 nM after 48 hrs by sulforhodamine B assay; settings: SNB-75, 48 h, read-out: Activity
# SK-MEL-5 = test: Cytotoxicity against human SK-MEL-5 cells assessed as cell growth at 100 nM after 48 hrs by sulforhodamine B assay; settings: SK-MEL-5, 48 h, read-out: Activity
# UACC-257 = test: Cytotoxicity against human UACC257 cells assessed as cell growth at 100 nM after 48 hrs by sulforhodamine B assay; settings: UACC-257, 48 h, read-out: Activity
# OVCAR-3 = test: Cytotoxicity against human OVCAR-3 cells assessed as cell growth at 100 nM after 48 hrs by sulforhodamine B assay; settings: OVCAR-3, 48 h, read-out: Activity
# HL-60(TB) = test: Cytotoxicity against human HL-60(TB) cells assessed as cell growth at 0.01 uM after 48 hrs by sulforhodamine B assay; settings: HL-60, 48 h, read-out: Activity
# Method in brief: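 NCI 60-cell panel. Cells are grown in RPMI 1640 with 5% FBS and 2 mM L-glutamine, seeded at 5000–40,000 cells/well according to doubling time, and preincubated 24 h. Time-zero plates are TCA-fixed. Compound from DMSO stock is given at five 10-fold or 1/2-log concentrations for 48 h at 37 °C, 5% CO2. Suspension cells are fixed with 80% TCA (final 16%) and SRB-stained, with absorbance at 515 nm. Percent growth is derived from Tz, control and test readings.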
# [2] = Cytotoxicity against human Hs 578T cells assessed as cell growth at 100 nM after 48 hrs by sulforhodamine B assay; settings: read-out: Activity
# IGROV-1 [3] = test: Cytotoxicity against human IGROV1 cells assessed as cell growth at 10 uM; settings: read-out: Activity
# Method in brief: (§1)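 Single-dose NCI-60 screen at 10 µM. Cells were grown in RPMI 1640 with 5% FBS and 2 mM L-glutamine, then treated for 48 h at 37 °C. Protein was measured by SRB staining with absorbance at 515 nm. Percentage growth was recorded, and inhibition percentage was calculated as 100 minus growth percentage.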
# SK-OV-3 [4] = test: Cytotoxicity against human SKOV3 cells assessed as cell growth at 10 uM; settings: read-out: Activity
# Method in brief: (§2)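 NCI-60 screen: cells grown in RPMI 1640 with 5% FBS and 2 mM L-glutamine, plated at 5000–40,000 cells/well according to doubling time, and preincubated 24 h at 37 °C, 5% CO2. The single 10 µM dose (DMSO stock) was added, then incubated 48 h. Cells were TCA-fixed and stained with 0.4% SRB, read at 515 nm, and growth % calculated against time-zero and control plates.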
# DU-145 = test: Cytotoxicity against human DU145 cells assessed as cell growth at 10 uM; settings: read-out: Activity; method in brief: as §1
# [5] = Cytotoxicity against human Hs 578T cells assessed as cell growth at 10 uM; settings: read-out: Activity; method in brief: as §1
# EKVX [6] = test: Cytotoxicity against human EKVX cells assessed as cell growth at 0.001 uM after 48 hrs by sulforhodamine B assay; settings: read-out: Activity
# HCT-15 [7] = test: Cytotoxicity against human HCT15 cells assessed as cell growth at 1 uM after 48 hrs by sulforhodamine B assay; settings: HCT-15, 48 h, read-out: Activity
# HT-29 [8] = test: Cytotoxicity against human HT-29 cells assessed as cell growth at 1 uM after 48 hrs by sulforhodamine B assay; settings: HT-29, 48 h, read-out: Activity
# U-251 = test: Cytotoxicity against human U251 cells assessed as cell growth at 1 uM after 48 hrs by sulforhodamine B assay; settings: U-251, 48 h, read-out: Activity
# NCI-H460 = test: Cytotoxicity against human NCI-H460 cells assessed as cell growth at 0.01 uM after 48 hrs by sulforhodamine B assay; settings: NCI-H460, 48 h, read-out: Activity
# NCI-H522 = test: Cytotoxicity against human NCI-H522 cells assessed as cell growth at 0.01 uM after 48 hrs by sulforhodamine B assay; settings: NCI-H522, 48 h, read-out: Activity
# KM12 = test: Cytotoxicity against human KM12 cells assessed as cell growth at 0.01 uM after 48 hrs by sulforhodamine B assay; settings: KM12, 48 h, read-out: Activity
# SF-268 [9] = test: Cytotoxicity against human SF268 cells assessed as cell growth at 0.01 uM after 48 hrs by sulforhodamine B assay; settings: SF-268, 48 h, read-out: Activity
# IGROV-1 [10] = test: Cytotoxicity against human IGROV1 cells assessed as cell growth at 0.01 uM after 48 hrs by sulforhodamine B assay; settings: IGROV-1, 48 h, read-out: Activity
# PC-3 = test: Cytotoxicity against human PC3 cells assessed as cell growth at 0.01 uM after 48 hrs by sulforhodamine B assay; settings: PC-3, 48 h, read-out: Activity
# HT-29 [11] = test: Cytotoxicity against human HT-29 cells assessed as cell growth at 0.001 uM after 48 hrs by sulforhodamine B assay; settings: HT-29, 48 h, read-out: Activity
# MDA-MB-435 = test: Cytotoxicity against human MDA-MB-435 cells assessed as cell growth at 0.001 uM after 48 hrs by sulforhodamine B assay; settings: MDA-MB-435, 48 h, read-out: Activity
# NCI/ADR-RES [12] = test: Cytotoxicity against human NCI/ADR-RES cells assessed as cell growth at 0.001 uM after 48 hrs by sulforhodamine B assay; settings: read-out: Activity
# SK-OV-3 [13] = test: Cytotoxicity against human SKOV3 cells assessed as cell growth at 0.001 uM after 48 hrs by sulforhodamine B assay; settings: SK-OV-3, 48 h, read-out: Activity
# EKVX [14] = test: Cytotoxicity against human EKVX cells assessed as cell growth at 10 uM; settings: read-out: Activity; method in brief: as §1
# IGROV-1 [15] = test: Cytotoxicity against human IGROV1 cells assessed as cell growth at 1 uM after 48 hrs by sulforhodamine B assay; settings: IGROV-1, 48 h, read-out: Activity
# NCI/ADR-RES [16] = test: Cytotoxicity against human NCI/ADR-RES cells assessed as cell growth at 1 uM after 48 hrs by sulforhodamine B assay; settings: read-out: Activity
# SK-OV-3 [17] = test: Cytotoxicity against human SKOV3 cells assessed as cell growth at 1 uM after 48 hrs by sulforhodamine B assay; settings: SK-OV-3, 48 h, read-out: Activity
# UO-31 = test: Cytotoxicity against human UO31 cells assessed as cell growth at 1 uM after 48 hrs by sulforhodamine B assay; settings: UO-31, 48 h, read-out: Activity
# NCI-H23 = test: Cytotoxicity against human NCI-H23 cells assessed as cell growth at 10 uM; settings: read-out: Activity; method in brief: as §2
# HCT-15 [18] = test: Cytotoxicity against human HCT15 cells assessed as cell growth at 10 uM; settings: read-out: Activity; method in brief: as §1
# SW-620 = test: Cytotoxicity against human SW620 cells assessed as cell growth at 10 uM; settings: read-out: Activity; method in brief: as §2
# EKVX [19] = test: Cytotoxicity against human EKVX cells assessed as cell growth at 10 uM after 48 hrs by sulforhodamine B assay; settings: read-out: Activity
# SF-268 [20] = test: Cytotoxicity against human SF268 cells assessed as cell growth at 10 uM after 48 hrs by sulforhodamine B assay; settings: SF-268, 48 h, read-out: Activity
# SNB-75 [21] = test: Cytotoxicity against human SNB75 cells assessed as cell growth at 10 uM after 48 hrs by sulforhodamine B assay; settings: SNB-75, 48 h, read-out: Activity
SMILES,growth at 0.1 µM (SNB-19),growth at 0.1 µM (SNB-75 [1]),growth at 0.1 µM (SK-MEL-5),growth at 0.1 µM (UACC-257),growth at 0.1 µM (OVCAR-3),growth at 0.01 µM (HL-60(TB)),growth at 0.1 µM [2],growth at 10 µM (IGROV-1 [3]),growth at 10 µM (SK-OV-3 [4]),growth at 10 µM (DU-145),growth at 10 µM [5],growth at 0.001 µM (EKVX [6]),growth at 1 µM (HCT-15 [7]),growth at 1 µM (HT-29 [8]),growth at 1 µM (U-251),growth at 0.01 µM (NCI-H460),growth at 0.01 µM (NCI-H522),growth at 0.01 µM (KM12),growth at 0.01 µM (SF-268 [9]),growth at 0.01 µM (IGROV-1 [10]),other results
COc1cc(C)cc(-c2nn(CC#N)cc2-c2ccnc(-c3ccc(N(C)C)cc3)c2)c1,35%,-8%,-22%,28%,-51%,97%,-19%,13.1%,2.56%,2.87%,31.6%,91%,-1%,-29%,-5%,106%,87%,89%,90%,101%,growth at 0.01 µM (PC-3): 96%; growth at 0.001 µM (HT-29 [11]): 103%; growth at 0.001 µM (MDA-MB-435): 103%; growth at 0.001 µM (NCI/ADR-RES [12]): 96%; growth at 0.001 µM (SK-OV-3 [13]): 105%; growth at 10 µM (EKVX [14]): 41%; growth at 1 µM (IGROV-1 [15]): 5%; growth at 1 µM (NCI/ADR-RES [16]): -5%; growth at 1 µM (SK-OV-3 [17]): -24%; growth at 1 µM (UO-31): 18%; growth at 10 µM (NCI-H23): -3.77%; growth at 10 µM (HCT-15 [18]): 8.19%; growth at 10 µM (SW-620): 21.9%; growth at 10 µM (EKVX [19]): 23%; growth at 10 µM (SF-268 [20]): -32%; growth at 10 µM (SNB-75 [21]): -8%
Cc1cc(O)cc(-c2nn(CC#N)cc2-c2ccnc(-c3ccc(N(C)C)cc3)c2)c1,93%,77%,82%,83%,85%,97%,82%,44%,18%,80.3%,47.7%,96%,14%,24%,8%,102%,84%,76%,90%,94%,growth at 0.01 µM (PC-3): 92%; growth at 0.001 µM (HT-29 [11]): 101%; growth at 0.001 µM (MDA-MB-435): 99%; growth at 0.001 µM (NCI/ADR-RES [12]): 97%; growth at 0.001 µM (SK-OV-3 [13]): 92%; growth at 10 µM (EKVX [14]): 71.6%; growth at 1 µM (IGROV-1 [15]): 24%; growth at 1 µM (NCI/ADR-RES [16]): -10%; growth at 1 µM (SK-OV-3 [17]): -11%; growth at 1 µM (UO-31): 19%; growth at 10 µM (NCI-H23): 35.9%; growth at 10 µM (HCT-15 [18]): 22.9%; growth at 10 µM (SW-620): 25%; growth at 10 µM (EKVX [19]): -1%; growth at 10 µM (SF-268 [20]): -58%; growth at 10 µM (SNB-75 [21]): -26%
COc1cc(C)cc(-c2nn(CC#N)cc2-c2ccc(-c3cccc(C(C)=O)c3)nc2)c1,99%,79%,65%,70%,66%,91%,61%,34.6%,10.1%,39%,32%,99%,12%,4%,6%,104%,82%,96%,94%,92%,growth at 0.01 µM (PC-3): 88%; growth at 0.001 µM (HT-29 [11]): 95%; growth at 0.001 µM (MDA-MB-435): 101%; growth at 0.001 µM (NCI/ADR-RES [12]): 99%; growth at 0.001 µM (SK-OV-3 [13]): 86%; growth at 10 µM (EKVX [14]): 51.6%; growth at 1 µM (IGROV-1 [15]): 1%; growth at 1 µM (NCI/ADR-RES [16]): -16%; growth at 1 µM (SK-OV-3 [17]): -4%; growth at 1 µM (UO-31): 21%; growth at 10 µM (NCI-H23): 25.1%; growth at 10 µM (HCT-15 [18]): 23.4%; growth at 10 µM (SW-620): 24.8%; growth at 10 µM (EKVX [19]): -10%; growth at 10 µM (SF-268 [20]): -2%; growth at 10 µM (SNB-75 [21]): -36%
